Reference: ChEMBL document CHEMBL1152985, “Contributions of the combined effects of topoisomerase mutations toward fluoroquinolone resistance in Escherichia coli” (2007)

Assays:
Escherichia coli [1] = assay: Antibacterial activity against Escherichia coli 1596 containing gyrA L83 and parC I80, G84 mutants assessed as increase in MIC by Etest relative to MIC for Escherichia coli 1608 containing gyrA mutant; assay type: functional
Summary of the method: (§1)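 Defined isogenic E. coli strains in a C600 background (parent 1609); mutations introduced by λ Red recombineering with temperature-sensitive pSIM5, overnight recovery after electroporation, plasmid cured at 37°C. Fluoroquinolone MICs were read by Etest per the manufacturer's instructions. MICs above the Etest limit were measured by broth macrodilution per CLSI guidelines. Results are expressed as fold change in MIC relative to the comparator strain.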

Escherichia coli [2] = assay: Antibacterial activity against Escherichia coli SKM9 containing gyrA L83, Y87 and parC L80 mutants assessed as increase in MIC by Etest relative to MIC for Escherichia coli 1596 containing gyrA L83 and parC L80 mutants
Escherichia coli [3] = assay: Antibacterial activity against Escherichia coli 1608 containing gyrA L83, Y87 mutants assessed as increase in MIC by Etest relative to MIC for wild type Escherichia coli 1609
Escherichia coli [4] = assay: Antibacterial activity against Escherichia coli 1596 containing parC K84 mutant assessed as decrease in MIC by Etest relative to MIC for Escherichia coli 1608 containing gyrA mutant; assay type: functional; summary of the method: as §1
Escherichia coli [5] = assay: Antibacterial activity against Escherichia coli SKM18 containing gyrA L83, Y87 and parC I80, G84 mutants assessed as increase in MIC by Etest relative to MIC for Escherichia coli SKM9 containing gyrA L83, Y87 and parC L80 mutants
Escherichia coli [6] = assay: Antibacterial activity against Escherichia coli 1608 containing gyrA L83 mutant assessed as increase in MIC by Etest relative to MIC for wild type Escherichia coli 1609; assay type: functional; summary of the method: as §1

SMILES	Ratio (Escherichia coli [1])	Ratio (Escherichia coli [2])	Ratio (Escherichia coli [3])	MIC (Escherichia coli [4])	Ratio (Escherichia coli [5])	Ratio (Escherichia coli [6])
CO/N=C1\CN(c2nc3c(cc2F)c(=O)c(C(=O)O)cn3C2CC2)CC1CN (configuration not stated) [GEMIFLOXACIN]	1	9	5	0.007 µg/mL		
C[C@H]1COc2c(N3CCN(C)CC3)c(F)cc3c(=O)c(C(=O)O)cn1c23.C[C@H]1COc2c(N3CCN(C)CC3)c(F)cc3c(=O)c(C(=O)O)cn1c23.O [LEVOFLOXACIN]	1	9	5			
COc1c(N2CCNC(C)C2)c(F)cc2c(=O)c(C(=O)O)cn(C3CC3)c12 (configuration not stated) [GATIFLOXACIN]	1	9	5		2	
C[C@@H]1CN(c2c(F)c(N)c3c(=O)c(C(=O)O)cn(C4CC4)c3c2F)C[C@H](C)N1 [SPARFLOXACIN]				0.008 µg/mL		
CCn1cc(C(=O)O)c(=O)c2cc(F)c(N3CCNCC3)cc21 [NORFLOXACIN]	5	9	5			
Cc1c(F)c(N2CCNC(C)C2)cc2c1c(=O)c(C(=O)O)cn2C1CC1 (configuration not stated) [GREPAFLOXACIN]				0.014 µg/mL		
COc1c(N2C[C@@H]3CCCN[C@@H]3C2)c(F)cc2c(=O)c(C(=O)O)cn(C3CC3)c12 [MOXIFLOXACIN]	1	9	5	0.028 µg/mL	10	1
